{
  "source": "ChEMBL document CHEMBL4041520",
  "about": "“Novel pyrimidine-2,4-dione-1,2,3-triazole and furo[2,3-d]pyrimidine-2-one-1,2,3-triazole hybrids as potential anti-cancer agents: Synthesis, computational and X-ray analysis and biological evaluation” (Eur J Med Chem, 2017)",
  "data": [
    {"test_system": "A549", "test": "Antiproliferative activity against human A549 cells after 72 hrs by MTT assay", "format": "functional, cell-based", "settings": "A549, 72 h", "procedure,_shortened": "(§1)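 Monolayers grown in DMEM with 10% FBS and 2 mM L-glutamine at 37 °C, 5% CO2. Cells seeded at 5000 per well on day 0. Compounds added in five 10-fold dilutions (0.01–100 µM), DMSO ≤0.1%, for 72 h. MTT absorbance converted to percentage growth versus untreated wells. IC50 by linear regression of the dose-response curve; highest concentration reported when not reached. Quadruplicate points, three experiments.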", "units": {"IC50": "µM"}, "values": [
      {"smiles": "O=c1nc2oc(CCCCl)c(C#CCCCCl)c2cn1Cc1cn(-c2ccc(F)cc2)nn1", "IC50": 39.4},
      {"smiles": "O=c1c(I)cn(Cc2cn(Cc3ccccc3)nn2)c(=O)n1Cc1cn(Cc2ccccc2)nn1", "IC50": 41.3},
      {"smiles": "O=c1c(I)cn(Cc2cn(-c3ccc(Cl)cc3)nn2)c(=O)n1Cc1cn(-c2ccc(Cl)cc2)nn1", "IC50": 71.1},
      {"smiles": "O=c1nc2oc(CCCCl)c(C#CCCCCl)c2cn1Cc1cn(-c2ccc(Cl)cc2)nn1", "IC50": "> 100"},
      {"smiles": "O=c1nc2oc(CCCCl)cc2cn1Cc1cn(-c2ccccc2F)nn1", "IC50": 69.8},
      {"smiles": "O=c1c(I)cn(Cc2cn(-c3ccccc3F)nn2)c(=O)n1Cc1cn(-c2ccccc2F)nn1", "IC50": 53.4},
      {"smiles": "O=c1[nH]c(=O)n(Cc2cn(-c3ccc(F)cc3)nn2)cc1I", "IC50": 78.8},
      {"smiles": "O=c1nc2oc(C3CC3)cc2cn1Cc1cn(Cc2ccccc2)nn1", "IC50": 45},
      {"smiles": "O=c1nc2oc(CCCCl)cc2cn1Cc1cn(-c2ccc(F)cc2)nn1", "IC50": 68.4}
    ]},
    {"test_system": "HepG2", "test": "Antiproliferative activity against human HepG2 cells after 72 hrs by MTT assay", "format": "functional, cell-based", "settings": "HepG2, 72 h", "procedure,_shortened": "as §1", "units": {"IC50": "µM"}, "values": [
      {"smiles": "O=c1nc2oc(CCCCl)c(C#CCCCCl)c2cn1Cc1cn(-c2ccc(F)cc2)nn1", "IC50": 36.9},
      {"smiles": "O=c1c(I)cn(Cc2cn(Cc3ccccc3)nn2)c(=O)n1Cc1cn(Cc2ccccc2)nn1", "IC50": 5.77},
      {"smiles": "O=c1c(I)cn(Cc2cn(-c3ccc(Cl)cc3)nn2)c(=O)n1Cc1cn(-c2ccc(Cl)cc2)nn1", "IC50": "> 100"},
      {"smiles": "O=c1nc2oc(CCCCl)c(C#CCCCCl)c2cn1Cc1cn(-c2ccc(Cl)cc2)nn1", "IC50": 72.5},
      {"smiles": "O=c1nc2oc(CCCCl)cc2cn1Cc1cn(-c2ccccc2F)nn1", "IC50": 79.8},
      {"smiles": "O=c1c(I)cn(Cc2cn(-c3ccccc3F)nn2)c(=O)n1Cc1cn(-c2ccccc2F)nn1", "IC50": 36.1},
      {"smiles": "O=c1[nH]c(=O)n(Cc2cn(-c3ccc(F)cc3)nn2)cc1I", "IC50": "> 100"},
      {"smiles": "O=c1nc2oc(C3CC3)cc2cn1Cc1cn(Cc2ccccc2)nn1", "IC50": 49.1},
      {"smiles": "O=c1nc2oc(CCCCl)cc2cn1Cc1cn(-c2ccc(F)cc2)nn1", "IC50": 14.6}
    ]},
    {"test_system": "CFPAC-1", "test": "Antiproliferative activity against human CFPAC-1 cells after 72 hrs by MTT assay", "format": "functional, cell-based", "settings": "CFPAC-1, 72 h", "procedure,_shortened": "as §1", "units": {"IC50": "µM"}, "values": [
      {"smiles": "O=c1nc2oc(CCCCl)c(C#CCCCCl)c2cn1Cc1cn(-c2ccc(F)cc2)nn1", "IC50": 95.8},
      {"smiles": "O=c1c(I)cn(Cc2cn(Cc3ccccc3)nn2)c(=O)n1Cc1cn(Cc2ccccc2)nn1", "IC50": "> 100"},
      {"smiles": "O=c1c(I)cn(Cc2cn(-c3ccc(Cl)cc3)nn2)c(=O)n1Cc1cn(-c2ccc(Cl)cc2)nn1", "IC50": "> 100"},
      {"smiles": "O=c1nc2oc(CCCCl)c(C#CCCCCl)c2cn1Cc1cn(-c2ccc(Cl)cc2)nn1", "IC50": "> 100"},
      {"smiles": "O=c1nc2oc(CCCCl)cc2cn1Cc1cn(-c2ccccc2F)nn1", "IC50": 81.8},
      {"smiles": "O=c1c(I)cn(Cc2cn(-c3ccccc3F)nn2)c(=O)n1Cc1cn(-c2ccccc2F)nn1", "IC50": 55.9},
      {"smiles": "O=c1[nH]c(=O)n(Cc2cn(-c3ccc(F)cc3)nn2)cc1I", "IC50": 83.7},
      {"smiles": "O=c1nc2oc(C3CC3)cc2cn1Cc1cn(Cc2ccccc2)nn1", "IC50": 48.5},
      {"smiles": "O=c1nc2oc(CCCCl)cc2cn1Cc1cn(-c2ccc(F)cc2)nn1", "IC50": 6.49}
    ]},
    {"test_system": "HeLa", "test": "Antiproliferative activity against human HeLa cells after 72 hrs by MTT assay", "format": "functional, cell-based", "settings": "not given", "procedure,_shortened": "as §1", "units": {"IC50": "µM"}, "values": [
      {"smiles": "O=c1nc2oc(CCCCl)c(C#CCCCCl)c2cn1Cc1cn(-c2ccc(F)cc2)nn1", "IC50": 41.8},
      {"smiles": "O=c1c(I)cn(Cc2cn(Cc3ccccc3)nn2)c(=O)n1Cc1cn(Cc2ccccc2)nn1", "IC50": 15.1},
      {"smiles": "O=c1c(I)cn(Cc2cn(-c3ccc(Cl)cc3)nn2)c(=O)n1Cc1cn(-c2ccc(Cl)cc2)nn1", "IC50": 96.5},
      {"smiles": "O=c1nc2oc(CCCCl)c(C#CCCCCl)c2cn1Cc1cn(-c2ccc(Cl)cc2)nn1", "IC50": "> 100"},
      {"smiles": "O=c1nc2oc(CCCCl)cc2cn1Cc1cn(-c2ccccc2F)nn1", "IC50": 66.5},
      {"smiles": "O=c1c(I)cn(Cc2cn(-c3ccccc3F)nn2)c(=O)n1Cc1cn(-c2ccccc2F)nn1", "IC50": 49.8},
      {"smiles": "O=c1[nH]c(=O)n(Cc2cn(-c3ccc(F)cc3)nn2)cc1I", "IC50": 7.2},
      {"smiles": "O=c1nc2oc(C3CC3)cc2cn1Cc1cn(Cc2ccccc2)nn1", "IC50": 50},
      {"smiles": "O=c1nc2oc(CCCCl)cc2cn1Cc1cn(-c2ccc(F)cc2)nn1", "IC50": 6.99}
    ]},
    {"test_system": "SW-620", "test": "Antiproliferative activity against human SW620 cells after 72 hrs by MTT assay", "format": "functional, cell-based", "settings": "SW-620, 72 h", "procedure,_shortened": "as §1", "units": {"IC50": "µM"}, "values": [
      {"smiles": "O=c1nc2oc(CCCCl)c(C#CCCCCl)c2cn1Cc1cn(-c2ccc(F)cc2)nn1", "IC50": 69.6},
      {"smiles": "O=c1c(I)cn(Cc2cn(Cc3ccccc3)nn2)c(=O)n1Cc1cn(Cc2ccccc2)nn1", "IC50": "> 100"},
      {"smiles": "O=c1c(I)cn(Cc2cn(-c3ccc(Cl)cc3)nn2)c(=O)n1Cc1cn(-c2ccc(Cl)cc2)nn1", "IC50": "> 100"},
      {"smiles": "O=c1nc2oc(CCCCl)c(C#CCCCCl)c2cn1Cc1cn(-c2ccc(Cl)cc2)nn1", "IC50": "> 100"},
      {"smiles": "O=c1nc2oc(CCCCl)cc2cn1Cc1cn(-c2ccccc2F)nn1", "IC50": "> 100"},
      {"smiles": "O=c1c(I)cn(Cc2cn(-c3ccccc3F)nn2)c(=O)n1Cc1cn(-c2ccccc2F)nn1", "IC50": "> 100"},
      {"smiles": "O=c1[nH]c(=O)n(Cc2cn(-c3ccc(F)cc3)nn2)cc1I", "IC50": "> 100"},
      {"smiles": "O=c1nc2oc(C3CC3)cc2cn1Cc1cn(Cc2ccccc2)nn1", "IC50": 54.7},
      {"smiles": "O=c1nc2oc(CCCCl)cc2cn1Cc1cn(-c2ccc(F)cc2)nn1", "IC50": "> 100"}
    ]},
    {"test_system": "WI-38", "test": "Antiproliferative activity against human WI38 cells after 72 hrs by MTT assay", "format": "cell-based", "settings": "WI-38, 72 h", "procedure,_shortened": "as §1", "units": {"IC50": "µM"}, "values": [
      {"smiles": "O=c1nc2oc(CCCCl)c(C#CCCCCl)c2cn1Cc1cn(-c2ccc(F)cc2)nn1", "IC50": 0.07},
      {"smiles": "O=c1c(I)cn(Cc2cn(Cc3ccccc3)nn2)c(=O)n1Cc1cn(Cc2ccccc2)nn1", "IC50": "< 0.01"},
      {"smiles": "O=c1c(I)cn(Cc2cn(-c3ccc(Cl)cc3)nn2)c(=O)n1Cc1cn(-c2ccc(Cl)cc2)nn1", "IC50": 0.03},
      {"smiles": "O=c1nc2oc(CCCCl)c(C#CCCCCl)c2cn1Cc1cn(-c2ccc(Cl)cc2)nn1", "IC50": "> 100"},
      {"smiles": "O=c1nc2oc(CCCCl)cc2cn1Cc1cn(-c2ccccc2F)nn1", "IC50": 76.5},
      {"smiles": "O=c1c(I)cn(Cc2cn(-c3ccccc3F)nn2)c(=O)n1Cc1cn(-c2ccccc2F)nn1", "IC50": 2.22},
      {"smiles": "O=c1[nH]c(=O)n(Cc2cn(-c3ccc(F)cc3)nn2)cc1I", "IC50": 3.78},
      {"smiles": "O=c1nc2oc(C3CC3)cc2cn1Cc1cn(Cc2ccccc2)nn1", "IC50": 29.7},
      {"smiles": "O=c1nc2oc(CCCCl)cc2cn1Cc1cn(-c2ccc(F)cc2)nn1", "IC50": "< 0.01"}
    ]}
  ]
}
